Test results published in ChEMBL document CHEMBL3085637, “Synthesis and anticancer potential of certain novel 2-oxo-N'-(2-oxoindolin-3-ylidene)-2H-chromene-3-carbohydrazides” (Eur J Med Chem, 2013).

System: HT-29
Assay: Inhibition of side population in human HT-29 cells at 100 uM after 90 mins using vybrant dyecycle violet staining by FACS analysis
Format: functional
Details: HT-29, 1.5 h
Outline: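 HT-29 cells were stained in medium with Vybrant DyeCycle Violet for 90 min at 37 °C, centrifuged and washed with medium. Side-population cells were identified by flow cytometry histograms. The reference control was verapamil, which blocks the transporter responsible for dye exclusion. Results are % side-population inhibition ± SD.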

COc1ccc(CCN(C)CCCC(C#N)(c2ccc(OC)c(OC)c2)C(C)C)cc1OC (stereo unspecified)
inhibition at 100 µM: 95%
